The sample as a whole holds a higher share of hits than the screen did.
INS promoter act = TRM-6 insulin promoter activation; activation, % at 2 µM; TRM-6 cells, insulin promoter eGFP reporter, imaging; plate-scaled: unstimulated 0, stimulated control 100; AID 1296; 130,000 tested, 0.81% active;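 active = activation at 2 µM above a set limit, confirmed on inspection of the cell images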;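 also: share of cells whose green reporter signal exceeds an intensity cutoff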
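material = TRM-6 human fetal islet cells, insulin promoter–eGFP reporter | input = 1,000 TRM-6 cells seeded per well | benchmarks = stimulated versus unstimulated wells as plate controls | measured by = automated fluorescence imaging of paraformaldehyde-fixed, Hoechst-counterstained cells, green channel | schedule = compound exposure 48 h, 37 °C | reagent = tamoxifen at 0.75 µM added at seeding for reporter induction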
* marks the source's active call; other numbers are inactive results; [ ] = remark or other dose.

SMILES	INS promoter act
Cc1cccc(NC(=O)CSc2nncn2-c2ccccn2)c1	4
CCCc1cc(=O)[nH]c(SCc2cccnc2)n1	342
CCc1nnc(NC(=O)CN2CCN(c3nc(-c4ccccc4)cs3)CC2)s1	7
O=C(N1CCCCCC1)N1CCN(S(=O)(=O)N2CCCCC2)CC1	0
CCc1ccc(-c2nc(CN3CCCC(C(=O)NCCc4ccc(OC)c(OC)c4)C3)c(C)o2)cc1 (stereo not given)	121*
O=C1N/C(=N\c2ccccn2)SC1Cc1ccc(Cl)cc1 (stereo not given)	450*
O=C(CCC1CCCCC1)NNC(=O)NC12CC3CC(CC(C3)C1)C2	-8
CSc1ccccc1C(=O)C1CCCN(C(=O)CCc2cccnc2)C1 (stereo not given)	0
CCOC(=O)C(=O)c1c(-c2ccccc2)nc2ccccn12	450*
COc1ccc(S(=O)(=O)N2CCCC(C(=O)Nc3cccnc3)C2)cc1Cl (stereo not given)	-8
CCOC(=O)c1cc2ccc(OC)cc2oc1=O	5
Cc1ccc(CCNC(=O)C2CCN(c3nn4c(=O)cc(C)nc4s3)CC2)cc1	108
O=C(c1ccccc1)c1c2c(cc3sc4ccccc4[n+]13)-c1cccc3cccc-2c13	233*
COC(=O)C1=C(C)N(C)C(=S)N(C)C1c1cccc(Br)c1 (stereo not given)	-6
Cc1cc(C(F)F)nn1CC(=O)Nc1cc([N+](=O)[O-])ccc1F	8
O=C(Cc1ccc(Br)cc1)Nc1ccccc1Cl	8
O=C(NC1CC1)C1=COCCO1	-5
COc1ccc(NC(=O)COC(=O)CCCN2C(=O)c3ccccc3C2=O)cc1Cl	8
CC(C)C(c1nnnn1C1CCCCC1)N1CCN(c2ncccn2)CC1 (stereo not given)	-3
NNC(=O)CNC(=O)CNS(=O)(=O)c1ccccc1	0
COc1cc(CNCc2cccs2)ccc1OCC(=O)NC(C)(C)C	125*
O=S1(=O)N=C2CCCCCN2C(c2ccc(Br)cc2)N1 (stereo not given)	6
CC1=CC(C)(C)N(C(=O)Nc2ccccc2)c2ccccc21	0
COc1ccccc1NC(=O)CC1C(=O)NCCN1C(=O)Nc1ccccc1 (stereo not given)	0
C[N+]1(CCC(=O)c2ccccc2)CCCCC1	-64
SMILES	INS promoter act
COc1ccc(S(=O)(=O)N(CC(=O)NC2CC2)c2ccc(C)cc2)cc1OC	0
CCOC(=O)C(/C=C(\C#N)C(=O)OCC)=C(/N)N1CCN(c2ccccc2)CC1	-7
O=C(CSc1ccc(-c2ccccc2)nn1)NCc1ccco1	444*
CN(C)S(=O)(=O)c1cc(NC(=O)[C@H](Cc2ccccc2)N2C(=O)c3ccccc3C2=O)ccc1Cl	414*
CCOC(=O)N1CCN(CC(O)COc2ccc(C)cc2C(C)(C)C)CC1 (stereo not given)	-7
Cc1ccc(S(=O)(=O)NCC2NCCc3ccccc32)cc1 (stereo not given)	0
O=C(Nc1ccc(Cl)c([N+](=O)[O-])c1)c1cnccn1	0
COc1ccc(S(=O)(=O)Nc2ccccc2C)cc1	4
Cc1ccc(N2C(=O)N(Cc3ccccc3C)c3ccccc3S2(=O)=O)cc1	0
COc1ccc(CCn2c(-n3nc(C)cc3C)nc3c2c(=O)[nH]c(=O)n3C)cc1	-5
CCOc1ccc(C=NC23CN4CN(CN(C4)C2)C3)cc1	191*
CCCCOc1ccc(OCCCC)c2c1NC1(N2)C(=O)N(C(C)=O)c2ccccc21	-73
CCCCCNC(=O)c1cc(S(=O)(=O)N2CCCCC2)ccc1F	254*
COc1ccc(-n2c(Cn3c(=O)sc4ccccc43)nnc2SC)cc1	12
CS(=O)(=O)N(CC(N)=O)c1ccc(F)c(Cl)c1	277
CSCCC(NC(=O)CCN1C(=O)c2ccccc2C1=O)C(=O)O (stereo not given)	6
CCn1c(Cc2ccccc2)nnc1SCC(=O)Nc1ccc(OC)cc1	7
COc1ccc2[nH]c3c(NCCC4=CCCCC4)ncnc3c2c1	-65
CCn1c(SCC(=O)Nc2cccc(NC(=O)c3cccs3)c2)nnc1-c1ccncc1	0
CC1(NC(=S)N(CCO)CCO)CCS(=O)(=O)C1 (stereo not given)	-4
CCOc1ccc(NS(=O)(=O)c2ccc(NC(=S)NC(C)=O)cc2)cc1	7
CCOCC(=O)Nc1cc(C(=O)OC)cc(C(=O)OC)c1	7
CCOC(=O)COc1ccc(S(=O)(=O)NCCC2=CCCCC2)cc1	9
Cc1cc(OCC(=O)N2CCCC2)cc(C)c1Cl	131
Cc1ccc(Cn2nnc3c(=O)n(CC(=O)NCc4ccccc4)cnc32)cc1	-10
SMILES	INS promoter act
COCCn1c(C)cc(C(=O)CN2CCCCC2)c1C	7
O=C(CCCSc1nc2ccccc2[nH]1)N1CCN(c2ccc([N+](=O)[O-])cc2)CC1	5
Cc1ccc(S(=O)(=O)Nc2ccc(S(=O)(=O)NC(C)(C)C)cc2)cc1	8
O=C1C2C3C=CC(C3)C2C(=O)N1/N=C/c1cc(Br)cc([N+](=O)[O-])c1O (stereo not given)	-4
CCn1cc(C(=O)N(CCC(C)C)c2c(N)n(Cc3ccccc3)c(=O)[nH]c2=O)c(=O)c2ccc(C)nc21	7
COc1ccc(NC(=O)c2cc3c(s2)CCC(C)C3)cc1S(=O)(=O)N1CCOCC1 (stereo not given)	-9
CCCN1C(=O)c2cccc3c(N4CCCCC4)ccc(c23)C1=O	245*
CC(=O)N1N=C(c2ccncc2)OC12CCCC2	543*
O=C(CN1C(=O)C2CC=CCC2C1=O)NC1CCCc2ccccc21 (stereo not given)	83*
O=S(=O)(NCc1csc(-c2cccnc2)n1)c1cccs1	50
Cc1c(NC(=O)c2cc3nc(-c4ccc(Cl)cc4)cc(C(F)(F)F)n3n2)c(=O)n(-c2ccccc2)n1C	3
c1ccc(CNc2ccc3c(c2)ncn3C2CCCCC2)nc1	-3
Oc1ccc2ccccc2c1C=Nc1cc(C(F)(F)F)ccc1N1CCCC1	-7
CC(=O)N/C(=C/c1ccc2c(c1)OCO2)C(=O)NCCO	7
O=C(Nc1ccc(Br)c(Cl)c1)C1CC1	-75
NNC(=O)c1cnn(Cc2ccccc2)c1N	-29
C/C(=N/NC(=O)c1ccoc1C)c1ccc(NC(=O)c2ccncc2)cc1	0
CC(C)OCCCNC(=O)c1cc2c(s1)CS(=O)(=O)C2	-3
COCCN(C(=O)c1csnn1)C(C(=O)NC(C)(C)C)c1cccc(OC)c1 (stereo not given)	-5
CC(=O)c1c(C)[nH]c(C(=O)OCc2ccccc2F)c1C	-9
CC(=O)NC(Cc1ccc(C)cc1)C(=O)NC1CCN(c2ncccc2[N+](=O)[O-])CC1 (stereo not given)	-3
COCCN1C(=O)/C(=C/c2ccc(N3CCCC3)cc2C)SC1=S	456*[fluoresces]
COc1ccc(-n2c(C)cc(/C=C3\SC(=S)N(Cc4ccco4)C3=O)c2C)cc1	245*
Cc1nnc(NC(=O)c2cccc(S(=O)(=O)N3CCOCC3)c2)s1	-6
CC1CCN(S(=O)(=O)c2ccc(C(=O)Nc3nnc(-c4ccccn4)o3)cc2)CC1	136
Cc1cc(C)n(-c2nc(Nc3ccccc3)nc(-n3nc(C)cc3C)n2)n1	-6
O=C(c1cc(COc2ccc(F)cc2F)on1)N1CCSCC1	0
C#CC[N+](C)(C)C(C#Cc1ccccc1)CC=C (stereo not given)	-2
CCOC(=O)c1cc(C)n(Cc2ccc(OCC)c(OC)c2)c1C	86*

Bioassay records (PubChem)
